Screening data (PubChem)
CHO parental Ca – ATP-evoked calcium signal inhibitors, parental CHO, primary screen, counter-screen for OX1R antagonist project, cell-based, fluorescence, Fluo-8 calcium dye | parental CHO-K1, ATP-induced calcium, Fluo-8 fluorescence | inhibition, % at 5.6 µM | hit rate 0.63% among 330,000;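 active = inhibition above that plate's mean sample inhibition plus 3 SD, cut at about 26% in these data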;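 also: 0% = ATP-challenged DMSO wells and 100% = DMSO wells without ATP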
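Assay system: untransfected parental CHO cell line. Also added: ATP agonist challenge. Dosing: one dose, 5.6 µM nominal. Measured by: Fluo-8 fluorescence. Read-out: % inhibition. Benchmarks: ATP wells versus no-ATP DMSO wells. Repeats: no replicates.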
OXTR potentiator – human OXTR potentiators, primary screen, fluorescence, CHO-OTR cells, Fluo-8 calcium; Fluo-8 calcium fluorescence, potentiator mode; 0% = oxytocin EC15, 100% = EC100; activation, % at 3 µM; hit rate 0.061% among 320,000; AID 2445, 2010;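 active = activation above that plate's cutoff, the mean activation of tested compounds plus 3 SD, cut at about 6.6% in these data, passing the limit was not always enough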;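 also: 100% uses oxytocin at 75 nM as the full agonist control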
Target sequence (P30559 whole entry, looked up): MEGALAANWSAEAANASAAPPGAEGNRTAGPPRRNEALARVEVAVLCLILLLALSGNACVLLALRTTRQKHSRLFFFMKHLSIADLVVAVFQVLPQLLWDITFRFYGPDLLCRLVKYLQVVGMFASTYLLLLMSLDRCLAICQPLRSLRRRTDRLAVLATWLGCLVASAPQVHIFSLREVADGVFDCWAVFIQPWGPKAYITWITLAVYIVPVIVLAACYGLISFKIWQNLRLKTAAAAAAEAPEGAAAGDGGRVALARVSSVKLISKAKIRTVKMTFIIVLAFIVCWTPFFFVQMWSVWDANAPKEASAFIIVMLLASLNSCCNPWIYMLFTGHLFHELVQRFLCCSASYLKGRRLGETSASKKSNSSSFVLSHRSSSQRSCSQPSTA
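Dosing: Single dose, 3.0 µM nominal final compound concentration | Material: Human OTR in CHO cells | Technique: Kinetic Fluo-8 calcium fluorescence | Benchmarks: EC15 oxytocin alone as 0%, 75 nM oxytocin as 100% | Probe or stimulus: Oxytocin at about EC15, sub-maximal agonist stimulus | Incubation: Compound 6 min at room temperature before oxytocin, 100 s read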
V1aR counter – agonists of human V1a receptor, primary screen, counter-screen for OXTR agonist project, fluorescence, CHO-V1R cells | Vasopressin V1a receptor (Homo sapiens), P37288 | hit rate 0.25% among 320,000 | Fluo-8 calcium fluorescence, agonist mode; 0% DMSO, 100% 3 nM vasopressin | activation, % at 3 µM | AID 2797, 2010;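 active = activation above the mean activation of all tested compounds plus 3 SD, per screening run, cut at about 20% in these data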;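 also: signal is peak over basal fluorescence ratio across a 100 second FLIPR read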
OX1R antag-1 – OX1R (HCRTR1) antagonists, primary screen, fluorescence, CHO/OX1R cells, Fluo-8 calcium, orexin A; Orexin/Hypocretin receptor type 1 (Homo sapiens), O43613; Fluo-8 calcium fluorescence; inhibition, % at 5 µM; hit rate 0.43% among 330,000; AID 434989, 2010;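 active = inhibition above its plate's threshold, mean inhibition of all tested compounds on the plate plus 3 SD, cut at about 37% in these data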;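 also: 0% = orexin A challenge wells and 100% = SB-334867-A antagonist wells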
OX1R antag-2 – antagonists of human orexin 1 receptor (OX1R); inhibition, % at 6.6 µM; OX1R-expressing cells, FRET antagonist read-out; hit rate 1.8% among 330,000; Orexin/Hypocretin receptor type 1 (Homo sapiens), O43613; in the data active = inhibition mostly above about 38%, no sharp cut-off; inactive = mostly below about 40%;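 also: 0% = agonist challenge alone and 100% = reference antagonist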
OXTR agonist – human OXTR agonists, primary screen, fluorescence, CHO-OTR cells, Fluo-8 calcium | activation, % at 3 µM | AID 2435, 2010 | hit rate 0.32% among 320,000 | Fluo-8 calcium fluorescence; normalized: DMSO 0%, oxytocin 100% | Oxytocin receptor (Homo sapiens), P30559;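 active = activation above the mean of all tested compounds plus 3 SD, cutoff set per screening run, cut at about 20% in these data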;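 also: peak over basal fluorescence ratio from a 100 s FLIPR kinetic read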
The depositor's hits bear a star; nt = not tested or not shown. An excerpt weighted towards active compounds, which were near 2.7% of everything screened.

SMILES	CHO parental Ca	OXTR potentiator	V1aR counter	OX1R antag-1	OX1R antag-2	OXTR agonist
CC(C)NC(=O)c1sc2nc3c(c(-c4cccs4)c2c1N)CN(C)CC3	-4.9	-8.7	0.5	-24.7	59.9*	-0.1
O=C1c2ccccc2C(=O)N1CC(O)Cn1nnc2ccccc21 (centres undefined)	3.1	2.5	1.0	-13.1	7.8	-0.5
O=S(=O)(/N=C(/Nc1cccc2ccccc12)c1ccccc1)c1ccc(Br)cc1	2.9	-9.1	-0.7	-20.5	9.2	-2.3
COc1ccccc1CCN1CCCC(CN(C)Cc2ccc(OCCO)cc2)C1 (centres undefined)	-19.1	7.5	0.0	-15.7	35.0	0.0
CC(=O)c1c(C)[nH]c(C(=O)OCc2ccc([N+](=O)[O-])cc2)c1C	-13.6	-12.3	7.8	-27.7	17.2	6.5
O=C(COC(=O)c1ccc([N+](=O)[O-])s1)c1ccc[nH]1	-6.8	-5.1	3.3	15.8	60.7*	0.5
O=[N+]([O-])c1ccc(N=Nc2ccc(O)cc2O)cc1	18.7	-16.0	0.8	29.5	15.5	6.6
Cc1ccc(NS(=O)(=O)c2ccc(Cl)c(C(=O)Nc3cccc(C(=O)O)c3)c2)cc1	-23.5	-11.4	0.1	0.1	21.8	-0.3
O=C(Nc1ccc(C2=NCCN2)cc1)c1ccc(C(=O)Nc2ccc(C3=NCCN3)cc2)c([N+](=O)[O-])c1	-16.7	-4.2	-0.7	-12.2	38.4*	0.2
COc1cc(OC)cc(C(=O)NC(=S)NNC(=O)[C@H]2C[C@@H]2c2ccccc2)c1	-24.3	-15.7	2.2	-22.3	3.7	23.3*
COc1ccc(OCC(=O)Nc2ccc(N3CCN(C(=O)c4ccccc4)CC3)c(Cl)c2)cc1	43.4*	-10.4	7.0	18.0	22.7	11.7
Cc1cc(NC(=O)c2ccc(-c3ccccc3[N+](=O)[O-])o2)no1	1.2	-9.0	-0.4	-10.8	27.1*	-2.2
CC1(c2ccccc2Cl)NC(=O)N(CC(=O)NCc2ccc3c(c2)OCO3)C1=O (centres undefined)	-2.3	-12.3	0.7	-14.6	9.8	1.3
COc1ccc(OC)c(N(CC(=O)NCCSCc2ccco2)S(=O)(=O)c2ccccc2)c1	-15.4	-8.4	6.2	-2.5	50.7*	1.1
C[C@H](CO)N1C[C@H](C)[C@@H](CN(C)C(=O)Nc2ccc3c(c2)OCO3)Oc2c(NC(=O)c3ccncc3)cccc2C1=O	-1.6	-2.9	-0.1	-4.8	11.2	-0.6
O=C(Nc1cccc(N2C(=O)C=CC2=O)c1)c1cccs1	-6.2	-3.1	1.2	-4.7	22.0	1.8
O=C(N/N=C/c1ccc2ncccc2c1)c1cccc([N+](=O)[O-])c1	-9.8	-2.5	0.7	0.4	71.9*	-0.6
CCC(C)(C)c1ccc(OCC(=O)Nc2ccncc2)cc1	75.6*	-23.8	11.2	78.1*	17.9	12.6
CC(C1CC2CCC1C2)n1c(COc2ccccc2F)nnc1SCC(N)=O (centres undefined)	-9.5	-4.6	0.9	-31.7	9.5	5.1
C=CCc1cccc(CNc2cnc3ccccc3c2)c1O	72.3*	-13.0	8.4	21.3	49.5	6.0
COc1ccccc1C(=O)Nc1nc2ccc(S(C)(=O)=O)cc2s1	-9.7	-6.0	1.1	1.3	40.7*	0.8
N=c1n(Cc2ccccc2)c2ccccc2n1CC(O)COc1ccccc1 (centres undefined)	-6.4	-5.2	6.9	-3.2	11.9	9.1
Cc1sc2ncnc(NCc3ccco3)c2c1C	-10.4	-31.0	8.3	5.3	33.7	7.5
CCCNC(=O)C1CCN(S(=O)(=O)c2cccc3nonc23)CC1	-5.2	-9.6	1.0	-2.9	28.8	-0.1
Cc1cc(C)n2nc(SC(C)C(=O)Nc3ccccc3F)nc2n1 (centres undefined)	-25.7	3.4	0.3	-21.4	8.7	0.0
SMILES	CHO parental Ca	OXTR potentiator	V1aR counter	OX1R antag-1	OX1R antag-2	OXTR agonist
CCc1nnc(NS(=O)(=O)c2ccccc2)s1	-0.2	-7.7	0.1	-5.1	6.4	0.0
Cc1cccc(NC(=O)CSc2nnc(-c3cc(C)n(-c4ccccc4)c3C)o2)c1C	-17.1	-9.7	1.5	-9.3	19.4	0.4
Cc1nc(SCc2nc3ccc(Cl)cc3[nH]2)c2oc3ccccc3c2n1	-14.4	-0.4	-0.1	0.8	28.4	-1.0
O=S(=O)(c1ccc(Cl)cc1)N1CCN(c2ncnc3sccc23)CC1	46.3*	-10.5	10.1	35.5	19.3	12.7
Cc1ccccc1C(=O)c1cccn1CC(=O)NCCCc1ccccc1	-7.3	-17.2	-0.7	-6.0	20.2	-2.7
FC(F)(F)c1ccncc1-c1nnnn1-c1ccc(Cl)cc1	-7.8	-8.4	0.6	-4.0	13.5	0.2
CC(C)(OC1OC(CO)C(O)C(O)C1O)[C@H]1Oc2ccc3ccc(=O)oc3c2[C@H]1O (some centres undefined)	2.9	-8.8	-0.6	10.6	28.3	-0.3
Cc1cc(-c2ccco2)c(C#N)c2nc3ccccc3n12	-6.5	-10.6	-0.1	-14.9	100.2*	-2.0
O=C1c2ccccc2S(=O)(=O)c2cc(C(=O)N3CCC(O)CC3)ccc21	0.6	-4.2	0.1	-3.4	75.4*	1.1
COC(=O)[C@]1(C)N[C@H](CN(C)C(=O)C2CCCCC2)[C@@H]2C(=O)N(Cc3ccccc3)C(=O)[C@@H]21	-7.3	6.6	0.8	-27.4	1.3	-0.3
COc1ccccc1C(=O)NC(=S)/C=C1/N(C)c2ccccc2C1(C)C	49.1*	2.8	-0.8	48.4*	36.2	-3.2
Nc1n[nH]c2cc(=O)n(-c3ccc(Cl)cc3)nc12	-6.9	-5.1	1.0	-0.6	46.2*	-0.6
CCC(CC)NC(=O)CON=C1c2ccccc2-c2ccccc21	-21.1	-3.4	-1.2	-13.0	51.4*	-1.6
COc1ccc2c(c1)oc1c(SCc3nc4ccccc4[nH]3)nc(C)nc12	-24.5	-6.7	1.1	15.6	48.0*	-0.1
Cc1c(C(=O)Nc2ccc3nc(N4CCOCC4)sc3c2)oc2ccccc12	-21.1	-5.7	3.3	-11.1	25.6	1.8
C(=N\NC1=Nc2cccc3cccc1c23)/c1cccnc1	-10.3	-10.6	0.0	10.6	72.4*	-1.1
